Converted amounts (≈) assume the structure as drawn.

We go through 9 compounds from ChEMBL document CHEMBL2203222, “Mannich bases of scutellarein as thrombin-inhibitors: design, synthesis, biological activity and solubility” (Bioorg Med Chem, 2012).

In series [1] the test system is Radical scavenging activity. Kind of series: Antioxidant activity assessed as inhibition of DPPH radical by spectrophotometric analysis […]. Type of series: functional. An outline of the steps: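 Sample in DMSO mixed with an equal volume of 0.2 mM ethanolic DPPH. Test compounds spanned […], alongside reference antioxidants and a DMSO control. Reaction ran 30 min at 25 °C, then absorbance was read at 517 nm on a microplate reader. Scavenging % = (1 − A_test/A_control) × 100, with A_control taken from DMSO alone.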
(Loss of DPPH colour is used to gauge radical scavenging.)

The subject of series [2] is Plasma. Put plainly: Antithrombin activity in New Zealand white rabbit plasma assessed as fibrinogen content at 25 uM by coagulometer. It is filed as functional, Oryctolagus cuniculus.
A short description of series [3]: Solubility of the compound in water by UV-visible spectrophotometry relative to scutellarein. Type of series: physicochemical.
The subject of series [4] is Plasma. Kind of series: Antithrombin activity in New Zealand white rabbit plasma assessed as prothrombin time at 25 uM by coagulometer. It is filed as functional, Oryctolagus cuniculus.
A short description of series [5]: Solubility of the compound in water by UV-visible spectrophotometry. Type of series: physicochemical.
Series [6] relates to Plasma. Put plainly: Antithrombin activity in New Zealand white rabbit plasma assessed as thrombin time at 25 uM by coagulometer. It is filed as functional, Oryctolagus cuniculus.
For series [7], the system named is Plasma. Kind of series: Antithrombin activity in New Zealand white rabbit plasma assessed as activated partial thromboplastin time at 25 uM by coagulometer. It is filed as functional, Oryctolagus cuniculus.
Series [8] is described as follows: Absolute bioavailability in po dosed Beagle dog. It is filed as ADME, organism-based, Canis lupus familiaris. Particulars: in vivo.

Broadly, the IC50 is the point on the concentration scale where inhibition reaches its midpoint. Broadly, the solubility is the dissolved amount per volume that the medium holds. High values mean much dissolved substance, low ones little dissolved substance. In the case of `CN(C)Cc1c(O)c(O)c(O)c2c(=O)cc(-c3ccc(O)cc3)oc12`, the IC50 in series [1] came out at 26.5 µM. Moreover, in the series with Plasma [2], the Activity is recorded as 5.56 g/L. For the same compound, the “fold change (FC)” value in series [3] came to 1.23. In the series on Plasma [4], the PT was 7.45 s. Besides, the solubility in series [5] was determined as 8.58 µM (≈ 2.95 µg/mL). The TT with Plasma [6] stood at 12.58 s. Further, in the series on Plasma [7], the APTT turned out to be 34.23 s.
Consider `CCN(CC)Cc1c(O)c(O)c(O)c2c(=O)cc(-c3ccc(O)cc3)oc12`, for which, in series [1], the IC50 is 25 µM. Further, the Activity in the series on Plasma [2] is on record as 5.36 g/L. For the same compound, the “fold change (FC)” value in series [3] was determined as 1.11. For the same compound, the PT in the series on Plasma [4] was found to be 7.55 s. The compound further registered a solubility in series [5] of 7.71 µM (≈ 2.86 µg/mL). In the series on Plasma [6], the TT worked out at 12.63 s. Moreover, the APTT in the series on Plasma [7] was 34.62 s.
`CC(C)N(Cc1c(O)c(O)c(O)c2c(=O)cc(-c3ccc(O)cc3)oc12)C(C)C`: the concentration for half-maximal inhibition (IC50) in series [1] turned out to be 30.1 µM. The Activity in the series on Plasma [2] is reported as 5.54 g/L. The “fold change (FC)” value in series [3] was 1.15. Besides, the PT in the series with Plasma [4] was determined as 7.47 s. In series [5], the solubility turned out to be 7.97 µM (≈ 3.18 µg/mL). Besides, the TT in the series with Plasma [6] amounted to 11.75 s. In the series on Plasma [7], the APTT is reported as 34.52 s.
Regarding `O=c1cc(-c2ccc(O)cc2)oc2c(CN3CCOCC3)c(O)c(O)c(O)c12`, the IC50 in series [1] was 30.9 µM. Moreover, the Activity in the series on Plasma [2] is 5.26 g/L. Also, the “fold change (FC)” value in series [3] came out at 1.67. For the same compound, the PT in the series on Plasma [4] was 7.84 s. For the same compound, the solubility in series [5] came to 11.6 µM (≈ 4.48 µg/mL). Moreover, the TT with Plasma [6] is 14.48 s. Besides, in the series with Plasma [7], the APTT worked out at 35.48 s.
For the compound `CN1CCN(Cc2c(O)c(O)c(O)c3c(=O)cc(-c4ccc(O)cc4)oc23)CC1`, in series [1], the IC50 came out at 32.5 µM. The Activity in the series on Plasma [2] came out at 5.46 g/L. The “fold change (FC)” value in series [3] amounted to 1.05. Moreover, in the series on Plasma [4], the PT is listed as 7.71 s. Moreover, the solubility in series [5] is 7.28 µM (≈ 2.9 µg/mL). For the same compound, in the series with Plasma [6], the TT worked out at 14.4 s. In the series with Plasma [7], the APTT amounted to 35.42 s.
Take `CCN1CCN(Cc2c(O)c(O)c(O)c3c(=O)cc(-c4ccc(O)cc4)oc23)CC1`: the half-inhibitory concentration (IC50) in series [1] was determined as 32.4 µM. In addition, the Activity in the series with Plasma [2] was found to be 5.54 g/L. For the same compound, the “fold change (FC)” value in series [3] is reported as 1.02. Further, in the series with Plasma [4], the PT is 7.41 s. Further, the concentration in solution in series [5] (solubility) was 7.07 µM (≈ 2.92 µg/mL). In the series with Plasma [6], the TT is 14.13 s. Besides, the APTT in the series on Plasma [7] is given as 35.15 s.
`CCCCN1CCN(Cc2c(O)c(O)c(O)c3c(=O)cc(-c4ccc(O)cc4)oc23)CC1`: the IC50 in series [1] worked out at 32.7 µM. Besides, the Activity in the series on Plasma [2] was 5.56 g/L. Also, the “fold change (FC)” value in series [3] is listed as 1.31. In the series on Plasma [4], the PT is on record as 7.4 s. For the same compound, the concentration in solution in series [5] (solubility) came to 9.11 µM (≈ 4.01 µg/mL). Further, in the series with Plasma [6], the TT was 13.45 s. For the same compound, the APTT in the series on Plasma [7] came to 35.01 s.
`O=c1cc(-c2ccc(O)cc2)oc2cc(O)c(O)c(O)c12` [SCUTELLAREIN]: the IC50 in series [1] stood at 24 µM. For the same compound, the Activity in the series with Plasma [2] is reported as 5.96 g/L. For the same compound, the PT with Plasma [4] is recorded as 7.34 s. Moreover, in series [5], the solubility turned out to be 6.95 µM (≈ 1.99 µg/mL). Moreover, in the series with Plasma [6], the TT is 10.25 s. Besides, the APTT in the series on Plasma [7] amounted to 33.36 s.
The term bioavailability denotes dose-corrected exposure relative to a reference, in per cent. Higher therefore signals much systemic uptake. For `O=C(O)[C@H]1O[C@@H](Oc2cc3oc(-c4ccc(O)cc4)cc(=O)c3c(O)c2O)[C@H](O)[C@@H](O)[C@@H]1O` [SCUTELLARIN], the bioavailability in series [8] is 0.4%.
